Source: ChEMBL document CHEMBL5661979, “Pharmacological inhibition of BMK1 suppresses tumor growth through promyelocytic leukemia protein” (Cancer Cell, 2010)
pIC50: −log10 of the molar value. Calls of active or inactive are those of the source. The calls are words filed in the database; no cut-off is given here.

Tests used:
[1] = target: T1, STE20-like serine/threonine-protein kinase (Homo sapiens, UniProt Q9H2G2); experiment: Inhibition of SLK in human HeLa cells lysate at 50 uM pre incubated for 15 mins followed by ATP acyl phosphate probe addition and measured after 10 mins by LC-MS/MS analysis relative to control; format: subcellular; conditions: time 25.0 min
[2] = target: Ribosomal protein S6 kinase beta-1 (Homo sapiens, UniProt P23443); experiment: Inhibition of P70S6K in human HeLa cells lysate at 10 uM pre incubated for 15 mins followed by ATP acyl phosphate probe addition and measured after 10 mins by LC-MS/MS analysis relative to control; format: subcellular; conditions: time 25.0 min
[3] = target: Ribosomal protein S6 kinase alpha-5 (Homo sapiens, UniProt O75582); experiment: Inhibition of MSK1 domain 1 K2 site in human HeLa cells lysate pre incubated for 15 mins followed by ADP acyl phosphate probe addition and measured after 10 mins by LC-MS/MS analysis; format: subcellular
[4] = test system: Serine/threonine-protein kinase PLK1 (Homo sapiens), P53350 [UNDEFINED MUTATION]; experiment: Inhibition of PLK1 splice variant in human HeLa cells lysate at 10 uM pre incubated for 15 mins followed by ADP acyl phosphate probe addition and measured after 10 mins by LC-MS/MS analysis relative to control; format: subcellular; conditions: time 25.0 min
[5] = Inhibition of KHS1/2 in human HeLa cells lysate at 10 uM pre incubated for 15 mins followed by ATP acyl phosphate probe addition and measured after 10 mins by LC-MS/MS analysis relative to control; conditions: 25 min, condition cancer
[6] = MRT in Sprague-Dawley rat at 1 mg/kg, iv measured up to 8 hrs by LC-MS/MS analysis; format: ADME, organism-based; conditions: in vivo
[7] = target: 5'-AMP-activated protein kinase catalytic subunit alpha-1 (Homo sapiens, UniProt Q13131); experiment: Inhibition of AMPKalpha1 in human HeLa cells lysate pre incubated for 15 mins followed by ADP acyl phosphate probe addition and measured after 10 mins by LC-MS/MS analysis; format: subcellular
Summary of the method: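 HeLa cell lysates (5 mg/mL total protein) were preincubated with inhibitor at 0, 0.8, 2, 10 or 50 μM for 15 min. ATP or ADP acylphosphate probe was then added (5 μM final) for 10 min, and reactions were stopped with urea. Up to four fragment ions per kinase probe-peptide were quantified by targeted MS. % inhibition was taken relative to untreated lysate. Run in duplicate.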

[8] = target: Serine/threonine-protein kinase B-raf (Homo sapiens, UniProt P15056); experiment: Inhibition of BRAF in human HeLa cells lysate at 2 uM pre incubated for 15 mins followed by ADP acyl phosphate probe addition and measured after 10 mins by LC-MS/MS analysis relative to control; format: subcellular; conditions: time 25.0 min
Summary of the method: (§1)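 KiNativ-type profiling in HeLa lysate (5 mg/mL total protein). Lysate preincubated 15 min with inhibitor at 50, 10, 2, 0.8 or 0 μM, then ATP or ADP acylphosphate probe added (5 μM final) for 10 min. Reaction stopped with urea and analysed by targeted MS, using up to four fragment ions per kinase peptide-probe conjugate. % inhibition calculated against untreated lysate. Duplicate reactions.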

PKC alpha and beta-2 = PKC alpha and beta-2 (Homo sapiens, UniProt P17252+P05771); experiment: Inhibition of PKCalpha/beta in human HeLa cells lysate pre incubated for 15 mins followed by ATP acyl phosphate probe addition and measured after 10 mins by LC-MS/MS analysis; format: subcellular
[9] = target: T2, Serine/threonine-protein kinase Sgk3 (Homo sapiens) (UniProt Q96BR1); experiment: Inhibition of SGK3 in human HeLa cells lysate at 50 uM pre incubated for 15 mins followed by ATP acyl phosphate probe addition and measured after 10 mins by LC-MS/MS analysis relative to control; format: subcellular; conditions: time 25.0 min
T2 sequence (whole entry): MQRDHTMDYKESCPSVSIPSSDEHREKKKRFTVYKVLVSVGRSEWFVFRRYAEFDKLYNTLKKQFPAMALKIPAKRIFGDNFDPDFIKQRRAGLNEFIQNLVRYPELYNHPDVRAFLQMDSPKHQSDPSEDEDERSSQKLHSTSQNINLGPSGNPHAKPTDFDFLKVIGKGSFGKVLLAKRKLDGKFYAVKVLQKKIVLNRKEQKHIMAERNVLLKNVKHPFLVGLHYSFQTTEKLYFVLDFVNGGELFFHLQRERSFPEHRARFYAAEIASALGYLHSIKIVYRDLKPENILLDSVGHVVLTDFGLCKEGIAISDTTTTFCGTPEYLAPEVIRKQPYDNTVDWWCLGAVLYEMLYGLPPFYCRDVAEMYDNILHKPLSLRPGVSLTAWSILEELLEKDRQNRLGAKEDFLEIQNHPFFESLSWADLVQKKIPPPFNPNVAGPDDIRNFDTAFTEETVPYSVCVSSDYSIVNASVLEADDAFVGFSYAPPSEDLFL

[10] = target: Serine/threonine-protein kinase Nek1 (Homo sapiens, UniProt Q96PY6); experiment: Inhibition of NEK1 in human HeLa cells lysate pre incubated for 15 mins followed by ATP acyl phosphate probe addition and measured after 10 mins by LC-MS/MS analysis; format: subcellular
[11] = target: Calcium/calmodulin-dependent protein kinase type II subunit gamma (Homo sapiens, UniProt Q13555); experiment: Inhibition of CAMK2g in human HeLa cells lysate at 50 uM pre incubated for 15 mins followed by ATP acyl phosphate probe addition and measured after 10 mins by LC-MS/MS analysis relative to control; format: subcellular; conditions: time 25.0 min; summary of the method: as §1
[12] = Oral bioavailability in Sprague-Dawley rat at 2 mg/kg measured up to 8 hrs by LC-MS/MS analysis; format: ADME, organism-based; conditions: in vivo
[13] = target: T1, STE20-like serine/threonine-protein kinase; experiment: Inhibition of SLK in human HeLa cells lysate pre incubated for 15 mins followed by ATP acyl phosphate probe addition and measured after 10 mins by LC-MS/MS analysis; format: subcellular
Mus musculus = experiment: Antiangiogenic activity in C57Bl/6 mouse implanted with matrigel assessed as reduction in bFGF-induced angiogenesis at 50 mg/kg, ip for 6 days by Masson's trichrome staining based assay; format: functional, organism-based; conditions: time 6.0 day
Summary of the method: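 Mice were implanted with Matrigel containing 400 ng/mL bFGF. From the next day they received drug or vehicle for 6 days. Plugs were then harvested, sectioned and stained with Masson's trichrome; hemoglobin content of the plugs was also measured. n = 6 mice, 9 slices.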

[14] = target: T3, Dual specificity mitogen-activated protein kinase kinase 6 (Homo sapiens) (UniProt P52564); experiment: Inhibition of MAP2K6 in human HeLa cells lysate at 2 uM pre incubated for 15 mins followed by ADP acyl phosphate probe addition and measured after 10 mins by LC-MS/MS analysis relative to control; format: subcellular; conditions: time 25.0 min
T3 sequence (whole entry): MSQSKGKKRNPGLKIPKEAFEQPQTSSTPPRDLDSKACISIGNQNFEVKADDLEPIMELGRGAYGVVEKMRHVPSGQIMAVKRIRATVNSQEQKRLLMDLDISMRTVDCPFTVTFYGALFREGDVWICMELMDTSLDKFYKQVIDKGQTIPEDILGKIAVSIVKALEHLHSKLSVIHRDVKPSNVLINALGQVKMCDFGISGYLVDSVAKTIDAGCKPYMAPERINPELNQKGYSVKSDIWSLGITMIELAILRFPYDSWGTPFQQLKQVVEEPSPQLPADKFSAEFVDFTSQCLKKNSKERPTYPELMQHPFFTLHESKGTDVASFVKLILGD

[15] = Inhibition of MSK1/2 domain 1 in human HeLa cells lysate at 10 uM pre incubated for 15 mins followed by ATP acyl phosphate probe addition and measured after 10 mins by LC-MS/MS analysis relative to control; conditions: 25 min, condition cancer

Chain of Serine/threonine-protein kinase Nek1 (Q96PY6 whole entry): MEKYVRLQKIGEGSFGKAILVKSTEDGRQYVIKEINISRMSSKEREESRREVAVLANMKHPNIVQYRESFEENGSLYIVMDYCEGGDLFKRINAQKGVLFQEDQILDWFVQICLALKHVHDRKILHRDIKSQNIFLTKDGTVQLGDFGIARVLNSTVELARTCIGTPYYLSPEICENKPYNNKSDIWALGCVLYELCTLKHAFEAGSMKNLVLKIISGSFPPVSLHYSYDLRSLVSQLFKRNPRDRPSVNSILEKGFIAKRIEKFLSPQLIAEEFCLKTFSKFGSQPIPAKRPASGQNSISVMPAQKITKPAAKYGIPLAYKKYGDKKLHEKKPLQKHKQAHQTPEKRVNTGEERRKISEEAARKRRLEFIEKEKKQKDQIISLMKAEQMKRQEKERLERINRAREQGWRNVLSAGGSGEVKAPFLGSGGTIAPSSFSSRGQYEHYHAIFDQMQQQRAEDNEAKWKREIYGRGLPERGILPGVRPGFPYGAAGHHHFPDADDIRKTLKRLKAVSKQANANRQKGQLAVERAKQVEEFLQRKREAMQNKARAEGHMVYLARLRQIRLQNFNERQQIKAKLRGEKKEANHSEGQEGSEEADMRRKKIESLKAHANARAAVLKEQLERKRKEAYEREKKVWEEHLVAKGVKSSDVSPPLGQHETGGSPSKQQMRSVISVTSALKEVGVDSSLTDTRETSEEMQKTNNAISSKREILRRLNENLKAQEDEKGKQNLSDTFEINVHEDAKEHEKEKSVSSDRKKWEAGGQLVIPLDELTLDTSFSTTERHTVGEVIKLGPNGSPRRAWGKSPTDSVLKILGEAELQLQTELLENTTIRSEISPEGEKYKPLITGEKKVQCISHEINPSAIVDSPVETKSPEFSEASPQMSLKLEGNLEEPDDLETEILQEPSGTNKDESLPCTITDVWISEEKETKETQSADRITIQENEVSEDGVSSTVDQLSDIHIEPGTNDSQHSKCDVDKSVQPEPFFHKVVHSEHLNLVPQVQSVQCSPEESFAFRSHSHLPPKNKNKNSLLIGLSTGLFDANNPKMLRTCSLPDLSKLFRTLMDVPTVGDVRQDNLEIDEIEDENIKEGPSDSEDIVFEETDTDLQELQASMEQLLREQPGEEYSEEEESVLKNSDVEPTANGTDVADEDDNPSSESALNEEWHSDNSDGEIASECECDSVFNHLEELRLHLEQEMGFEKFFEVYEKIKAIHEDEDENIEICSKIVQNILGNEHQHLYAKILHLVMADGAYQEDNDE
Chain of Ribosomal protein S6 kinase alpha-5 (O75582 whole entry, the tested form may be a part, canonical isoform): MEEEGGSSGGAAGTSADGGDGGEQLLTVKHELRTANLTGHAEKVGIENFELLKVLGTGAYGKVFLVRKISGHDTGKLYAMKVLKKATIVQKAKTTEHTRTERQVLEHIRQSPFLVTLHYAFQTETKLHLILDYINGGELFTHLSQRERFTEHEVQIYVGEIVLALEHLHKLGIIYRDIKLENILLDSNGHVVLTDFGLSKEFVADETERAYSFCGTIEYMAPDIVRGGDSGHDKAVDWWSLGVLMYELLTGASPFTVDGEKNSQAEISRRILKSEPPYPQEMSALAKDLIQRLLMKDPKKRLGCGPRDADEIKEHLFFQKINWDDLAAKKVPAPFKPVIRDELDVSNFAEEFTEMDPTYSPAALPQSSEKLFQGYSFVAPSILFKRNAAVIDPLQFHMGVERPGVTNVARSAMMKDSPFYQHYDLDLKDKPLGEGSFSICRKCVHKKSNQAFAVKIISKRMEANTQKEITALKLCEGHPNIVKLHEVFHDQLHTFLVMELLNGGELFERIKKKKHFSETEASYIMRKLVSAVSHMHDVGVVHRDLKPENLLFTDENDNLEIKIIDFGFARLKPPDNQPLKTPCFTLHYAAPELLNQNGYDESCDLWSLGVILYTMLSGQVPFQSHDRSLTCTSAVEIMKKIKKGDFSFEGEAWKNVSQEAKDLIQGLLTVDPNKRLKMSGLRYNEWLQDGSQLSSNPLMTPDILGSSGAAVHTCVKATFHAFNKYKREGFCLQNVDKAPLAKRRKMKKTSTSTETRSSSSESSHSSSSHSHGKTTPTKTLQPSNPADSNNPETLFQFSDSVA
Chain of Ribosomal protein S6 kinase beta-1 (P23443 whole entry, looked up, the tested form may be a part): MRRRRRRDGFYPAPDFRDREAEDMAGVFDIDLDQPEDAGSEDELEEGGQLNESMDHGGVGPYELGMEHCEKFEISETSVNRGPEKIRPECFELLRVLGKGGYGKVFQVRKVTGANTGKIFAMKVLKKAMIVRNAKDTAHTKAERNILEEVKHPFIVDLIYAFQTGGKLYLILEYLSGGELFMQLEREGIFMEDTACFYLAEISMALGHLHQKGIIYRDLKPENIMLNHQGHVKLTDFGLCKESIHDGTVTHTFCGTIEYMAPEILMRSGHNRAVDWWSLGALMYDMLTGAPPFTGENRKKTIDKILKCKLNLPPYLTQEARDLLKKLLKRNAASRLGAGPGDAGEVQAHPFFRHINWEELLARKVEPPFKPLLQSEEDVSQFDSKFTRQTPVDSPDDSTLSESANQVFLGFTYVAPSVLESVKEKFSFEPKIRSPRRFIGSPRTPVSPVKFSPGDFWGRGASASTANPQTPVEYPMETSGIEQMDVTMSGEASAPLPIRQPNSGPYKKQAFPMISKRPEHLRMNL
Chain of Calcium/calmodulin-dependent protein kinase type II subunit gamma (Q13555 whole entry): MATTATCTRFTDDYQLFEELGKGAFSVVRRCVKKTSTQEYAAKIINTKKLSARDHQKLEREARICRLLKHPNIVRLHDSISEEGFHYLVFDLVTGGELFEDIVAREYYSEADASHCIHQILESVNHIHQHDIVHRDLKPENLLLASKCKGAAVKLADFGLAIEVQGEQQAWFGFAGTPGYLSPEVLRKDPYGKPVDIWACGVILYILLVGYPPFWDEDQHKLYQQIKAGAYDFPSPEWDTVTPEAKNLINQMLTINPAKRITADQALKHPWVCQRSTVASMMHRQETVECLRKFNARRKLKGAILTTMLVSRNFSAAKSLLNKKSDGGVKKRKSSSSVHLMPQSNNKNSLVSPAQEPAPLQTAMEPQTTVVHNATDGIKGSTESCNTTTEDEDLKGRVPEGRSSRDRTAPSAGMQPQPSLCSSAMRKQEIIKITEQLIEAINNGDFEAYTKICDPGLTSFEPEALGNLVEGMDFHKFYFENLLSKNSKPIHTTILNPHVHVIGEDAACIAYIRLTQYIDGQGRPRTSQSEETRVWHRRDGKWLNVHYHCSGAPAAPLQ
Chain of Serine/threonine-protein kinase B-raf (P15056 whole entry, the tested form may be a part): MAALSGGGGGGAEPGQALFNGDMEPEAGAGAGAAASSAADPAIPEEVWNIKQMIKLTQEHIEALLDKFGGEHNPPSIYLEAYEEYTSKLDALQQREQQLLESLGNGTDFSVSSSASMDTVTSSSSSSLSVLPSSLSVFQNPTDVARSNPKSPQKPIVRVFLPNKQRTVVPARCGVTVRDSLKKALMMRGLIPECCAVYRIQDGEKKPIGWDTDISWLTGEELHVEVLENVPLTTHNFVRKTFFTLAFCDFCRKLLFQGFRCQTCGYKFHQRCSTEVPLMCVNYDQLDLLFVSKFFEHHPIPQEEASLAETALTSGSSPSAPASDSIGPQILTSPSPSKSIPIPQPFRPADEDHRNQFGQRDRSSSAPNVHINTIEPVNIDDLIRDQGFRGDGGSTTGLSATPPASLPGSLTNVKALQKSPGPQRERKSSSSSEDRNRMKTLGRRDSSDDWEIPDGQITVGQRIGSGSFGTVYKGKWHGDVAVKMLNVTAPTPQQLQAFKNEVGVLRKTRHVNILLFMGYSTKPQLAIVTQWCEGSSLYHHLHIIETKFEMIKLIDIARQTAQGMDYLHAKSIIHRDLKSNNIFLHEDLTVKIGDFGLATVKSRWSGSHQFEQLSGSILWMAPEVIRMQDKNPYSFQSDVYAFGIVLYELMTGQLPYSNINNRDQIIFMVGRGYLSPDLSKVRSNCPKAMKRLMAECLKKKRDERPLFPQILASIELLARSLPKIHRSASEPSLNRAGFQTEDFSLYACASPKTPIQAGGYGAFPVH
Chain of Serine/threonine-protein kinase PLK1 (Homo sapiens), P53350 [UNDEFINED MUTATION] (P53350 whole entry, looked up, stated change not applied, canonical isoform): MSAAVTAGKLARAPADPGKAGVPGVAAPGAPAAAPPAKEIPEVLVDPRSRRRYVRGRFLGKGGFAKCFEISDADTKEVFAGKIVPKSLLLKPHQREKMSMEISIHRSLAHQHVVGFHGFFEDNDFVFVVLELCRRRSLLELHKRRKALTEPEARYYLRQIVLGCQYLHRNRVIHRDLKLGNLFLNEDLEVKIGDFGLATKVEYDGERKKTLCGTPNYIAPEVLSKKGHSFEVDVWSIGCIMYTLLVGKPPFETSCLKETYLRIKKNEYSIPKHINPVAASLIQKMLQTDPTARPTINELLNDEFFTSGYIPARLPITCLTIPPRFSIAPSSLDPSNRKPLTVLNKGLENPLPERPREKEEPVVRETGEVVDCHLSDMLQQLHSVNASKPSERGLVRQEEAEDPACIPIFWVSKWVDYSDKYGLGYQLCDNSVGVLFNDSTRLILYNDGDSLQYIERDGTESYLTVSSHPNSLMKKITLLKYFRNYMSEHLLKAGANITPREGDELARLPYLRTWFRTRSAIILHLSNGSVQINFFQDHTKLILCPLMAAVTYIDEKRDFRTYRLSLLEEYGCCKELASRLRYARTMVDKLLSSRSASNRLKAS
Chain of 5'-AMP-activated protein kinase catalytic subunit alpha-1 (Q13131 whole entry, the tested form may be a part): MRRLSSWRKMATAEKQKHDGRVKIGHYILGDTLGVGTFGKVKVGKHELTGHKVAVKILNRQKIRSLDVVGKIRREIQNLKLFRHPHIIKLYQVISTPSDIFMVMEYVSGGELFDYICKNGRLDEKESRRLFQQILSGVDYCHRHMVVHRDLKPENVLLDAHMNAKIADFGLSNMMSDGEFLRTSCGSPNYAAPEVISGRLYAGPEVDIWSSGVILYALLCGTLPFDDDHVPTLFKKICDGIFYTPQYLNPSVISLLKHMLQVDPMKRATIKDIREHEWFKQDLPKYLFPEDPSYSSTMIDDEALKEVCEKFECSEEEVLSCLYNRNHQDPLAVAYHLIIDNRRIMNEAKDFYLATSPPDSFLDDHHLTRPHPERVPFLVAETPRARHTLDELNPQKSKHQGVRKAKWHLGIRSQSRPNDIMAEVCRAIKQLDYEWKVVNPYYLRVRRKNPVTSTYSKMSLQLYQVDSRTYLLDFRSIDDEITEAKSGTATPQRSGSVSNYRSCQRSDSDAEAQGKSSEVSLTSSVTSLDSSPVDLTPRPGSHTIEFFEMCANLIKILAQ

Compound: CCOc1cc(N2CCC(O)CC2)ccc1Nc1ncc2c(n1)N(C)c1ccccc1C(=O)N2C
- inhibition [1]: 5.7%
- inhibition [2]: -9.6%
- pIC50 [3]: < 4.30
- inhibition [4]: 0.8%
- inhibition at 10 µM [5]: -11.1%
- MRT [6]: 2.2 h
- pIC50 [7]: < 4.30
- inhibition [8]: 10.5%
- IC50 (PKC alpha and beta-2): > 50 µM
- inhibition [9]: -0.9%
- pIC50 [10]: < 4.30
- inhibition [11]: 13.9%
- bioavailability [12]: 69%
- pIC50 [13]: < 4.30
- Activity (Mus musculus): Active
- inhibition [14]: 6.7%
- inhibition at 10 µM [15]: -10.6%
